Reference: ChEMBL document CHEMBL3817728, “Synthesis, Evaluation, and Mechanism Study of Novel Indole-Chalcone Derivatives Exerting Effective Antitumor Activity Through Microtubule Destabilization in Vitro and in Vivo” (J Med Chem, 2016)

Columns and labels:
A549 [1] = experiment: Disruption of mitochondrial membrane potential in human A549 cells assessed as green fluorescence intensity at 3 nM after 24 hrs by JC1 staining-based flow cytometric method (reference value: 0.02%); assay type: functional
A549 [2] = experiment: Induction of apoptosis in human A549 cells assessed as viable cells at 10 nM after 48 hrs by annexin V-FITC/propidium iodide staining-based flow cytometric method (reference value: 98.1%); assay type: functional; details: A549, 48 h, read-out: Activity
Outline: (§1)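 A549 cells exposed 24 h or 48 h at indicated concentrations, then trypsinized, harvested and stained with Annexin V-FITC and PI; flow cytometry quadrants scored as necrotic (upper left), late apoptotic (upper right), live (bottom left) and early apoptotic (bottom right). Five independent experiments, representative shown.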

HeLa = experiment: Cytotoxicity against human HeLa cells assessed as cell viability after 48 hrs by MTT assay; assay type: functional, cell-based
Outline: (§2)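 Cancer cell lines treated with compound for 48 h, and viability read by MTT assay. IC50 given as mean ± SD from at least three independent experiments.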

HUVEC = experiment: Cytotoxicity against quiescent HUVEC assessed as growth inhibition after 48 hrs in presence of 0.5% fetal calf serum and absence of growth factor by MTT assay; assay type: cell-based; details: Homo sapiens
Outline: (§3)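 Non-tumorigenic cells given 48 h compound exposure, and viability read by MTT. IC50 is mean ± SE from dose-response curves of at least three independent experiments. HUVECs were kept quiescent in endothelial cell medium with 0.5% fetal calf serum and no growth factor.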

A549 [3] = experiment: Antitumor activity against human A549 cells xenografted in BALB/c nude mouse assessed as tumor growth inhibition at 30 mg/kg, ip administered every other day for 1 month measured every other day post dose relative to vehicle-treated control; assay type: functional; details: read-out: TGI
A549 [4] = experiment: Disruption of mitochondrial membrane potential in human A549 cells assessed as green fluorescence intensity at 10 nM after 24 hrs by JC1 staining-based flow cytometric method (reference value: 0.02%); assay type: functional
[5] = Metabolic stability in Sprague-Dawley rat liver microsomes assessed as compound remaining at 30 mins in presence of NADPH regenerating system by HPLC method; assay type: ADME; details: read-out: Stability
Outline: (§4)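 Test compound incubated with rat liver microsomes at 37 ℃ in buffer containing an NADPH regenerating system for the stated time. Remaining parent compound was quantified by HPLC.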

A549 [6] = experiment: Induction of apoptosis in human A549 cells assessed as necrotic cells at 1 nM after 24 hrs by annexin V-FITC/propidium iodide staining-based flow cytometric method (reference value: 0.03%); assay type: functional
A549 [7] = experiment: Disruption of mitochondrial membrane potential in human A549 cells assessed as red fluorescence intensity at 3 nM after 24 hrs by JC1 staining-based flow cytometric method (reference value: 99.2%); assay type: functional
A549 [8] = experiment: Induction of apoptosis in human A549 cells assessed as viable cells at 3 nM after 48 hrs by annexin V-FITC/propidium iodide staining-based flow cytometric method (reference value: 98.1%); assay type: functional; details: A549, 48 h, read-out: Activity; outline: as §1
A549 [9] = experiment: Induction of apoptosis in human A549 cells assessed as viable cells at 3 nM after 24 hrs by annexin V-FITC/propidium iodide staining-based flow cytometric method (reference value: 98.9%); assay type: functional; details: A549, 24 h, read-out: Activity; outline: as §1
[10] = Half life in Sprague-Dawley rat liver microsomes in presence of NADPH regenerating system by HPLC method; assay type: ADME
Outline: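 Compound incubated with rat liver microsomes at 37 °C in buffer containing an NADPH regenerating system, sampled over time up to 3 h. Remaining parent compound was measured by HPLC and half-life derived.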

[11] = Selectivity ratio of IC50 for HLF to IC50 for human A549 cells; assay type: ADME, cell-based; details: HLF versus A549 cells, read-out: Ratio IC50
Outline: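 Selectivity ratio = IC50 in normal cells / IC50 in A549; IC50 values mean ± SE from dose-response curves of at least three independent experiments. HUVECs kept quiescent in endothelial cell medium with 0.5% fetal calf serum, no growth factor.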

Mus musculus = experiment: Toxicity in BALB/c nude mouse xenografted with human A549 cells assessed as loss of body weight at 30 mg/kg, ip administered every other day for 1 month measured every other day post dose relative to vehicle-treated control; assay type: organism-based; details: in vivo
MCF7 [12] = experiment: Cytotoxicity against human MCF7 cells assessed as cell viability after 48 hrs by MTT assay; assay type: functional, cell-based; details: MCF7, 48 h; outline: as §2
[13] = Metabolic stability in Sprague-Dawley rat liver microsomes assessed as compound remaining at 180 mins in presence of NADPH regenerating system by HPLC method; assay type: ADME; details: read-out: Stability
Outline: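 Rat liver microsomes incubated with compound at 37 ℃ for indicated times in buffer containing NADPH regenerating system; residual parent determined by HPLC.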

[14] = Cytotoxicity against human MCF7/DX cells assessed as growth inhibition after 48 hrs by MTT assay; assay type: functional, cell-based
Outline: (§5)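 Drug-resistant lines were tested by a 48 h MTT viability assay. IC50 was derived from dose-response curves and reported as mean ± SE of at least three independent experiments.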

A549 [15] = experiment: Induction of apoptosis in human A549 cells assessed as early apoptotic cells at 1 nM after 48 hrs by annexin V-FITC/propidium iodide staining-based flow cytometric method (reference value: 1.95%); assay type: functional
[16] = Cytotoxicity against human A2780/TAX cells assessed as growth inhibition after 48 hrs by MTT assay; assay type: functional, cell-based; outline: as §5
A549 [17] = experiment: Induction of apoptosis in human A549 cells assessed as late apoptotic cells at 1 nM after 48 hrs by annexin V-FITC/propidium iodide staining-based flow cytometric method (reference value: 0.01%); assay type: functional
A549 [18] = experiment: Induction of apoptosis in human A549 cells assessed as early apoptotic cells at 10 nM after 24 hrs by annexin V-FITC/propidium iodide staining-based flow cytometric method (reference value: 1.07%); assay type: functional
[19] = Cytotoxicity against human Bel7402 cells assessed as cell viability after 48 hrs by MTT assay; assay type: functional, cell-based; details: Bel-7402, 48 h; outline: as §2
A549 [20] = experiment: Resistance index, ratio of IC50 for human A549/CDDP cells to IC50 for human A549 cells; assay type: functional
A549 [21] = experiment: Disruption of mitochondrial membrane potential in human A549 cells assessed as red fluorescence intensity at 10 nM after 24 hrs by JC1 staining-based flow cytometric method (reference value: 99.2%); assay type: functional
A549 [22] = experiment: Induction of apoptosis in human A549 cells assessed as late apoptotic cells at 1 nM after 24 hrs by annexin V-FITC/propidium iodide staining-based flow cytometric method (reference value: 0.01%); assay type: functional
Tubulin (Sus scrofa) = Tubulin (Sus scrofa) (UniProt P02554+P02550); experiment: Inhibition of [3H]-colchicine binding to porcine brain tubulin at 1 uM relative to control
Chain of Tubulin (Sus scrofa) (P02550 whole entry, looked up): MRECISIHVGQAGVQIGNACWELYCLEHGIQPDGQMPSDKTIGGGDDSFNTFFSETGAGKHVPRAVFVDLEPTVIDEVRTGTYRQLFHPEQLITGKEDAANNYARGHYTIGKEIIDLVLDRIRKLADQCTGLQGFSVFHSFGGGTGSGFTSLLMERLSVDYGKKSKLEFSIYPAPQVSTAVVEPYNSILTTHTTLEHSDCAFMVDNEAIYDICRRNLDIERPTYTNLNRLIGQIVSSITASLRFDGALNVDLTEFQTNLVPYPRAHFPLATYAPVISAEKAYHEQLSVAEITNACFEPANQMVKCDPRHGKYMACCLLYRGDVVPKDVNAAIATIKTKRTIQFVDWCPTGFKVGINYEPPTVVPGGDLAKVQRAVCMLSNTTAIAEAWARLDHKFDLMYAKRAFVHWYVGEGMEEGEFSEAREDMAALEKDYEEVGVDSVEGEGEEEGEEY
Chain of Tubulin (Sus scrofa) (P02554 whole entry, looked up): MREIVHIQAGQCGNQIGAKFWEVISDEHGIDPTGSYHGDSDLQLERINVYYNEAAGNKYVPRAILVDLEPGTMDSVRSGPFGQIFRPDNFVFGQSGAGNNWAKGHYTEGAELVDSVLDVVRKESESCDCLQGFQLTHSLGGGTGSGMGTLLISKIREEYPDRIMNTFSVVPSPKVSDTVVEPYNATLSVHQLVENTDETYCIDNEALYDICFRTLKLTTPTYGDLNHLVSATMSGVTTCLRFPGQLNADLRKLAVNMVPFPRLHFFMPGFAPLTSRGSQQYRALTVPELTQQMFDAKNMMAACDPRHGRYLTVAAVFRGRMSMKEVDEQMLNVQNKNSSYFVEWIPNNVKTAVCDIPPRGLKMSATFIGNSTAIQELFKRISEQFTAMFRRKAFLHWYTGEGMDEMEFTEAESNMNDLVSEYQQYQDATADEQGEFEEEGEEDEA
Outline: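 Competition with [3H]colchicine at 5 μM; test agents at 5 or 1 μM. Mean ± SD of at least three independent experiments.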

[23] = Cytotoxicity against human A549/CDDP cells assessed as growth inhibition after 48 hrs by MTT assay; assay type: functional, cell-based; details: A549, 48 h; outline: as §5
MCF7 [24] = experiment: Resistance index, ratio of IC50 for human MCF7/DX cells to IC50 for human MCF7 cells; assay type: functional
[25] = Cytotoxicity against HLF assessed as growth inhibition after 48 hrs by MTT assay; details: Homo sapiens; outline: as §3
[26] = Cytotoxicity against human HCT8/VCT cells assessed as growth inhibition after 48 hrs by MTT assay; assay type: functional, cell-based; outline: as §5
[27] = Metabolic stability in Sprague-Dawley rat liver microsomes assessed as compound remaining at 60 mins in presence of NADPH regenerating system by HPLC method; assay type: ADME; details: read-out: Stability; outline: as §4

COc1ccc2c(/C=C(\C)C(=O)c3cc(OC)c(OC)c(OC)c3)c[nH]c2c1
Activity (A549 [1]): 43.8%
viability at 0.01 µM (A549 [2]): 15.6%
IC50 (HeLa): 7 nM
IC50 (HUVEC): 163 nM
inhibition in vivo at 30 mg/kg (A549 [3]): 66.1%
Activity (A549 [4]): 57.2%
remaining at 0.5 h [5]: 85.6%
Activity (A549 [6]): 1.45%
Activity (A549 [7]): 53.9%
viability at 0.003 µM (A549 [8]): 33.9%
viability at 0.003 µM (A549 [9]): 69.7%
half-life [10]: 2.62 h
selectivity ratio [11]: 1890
Activity (Mus musculus): Non-toxic
IC50 (MCF7 [12]): 6 nM
remaining at 3 h [13]: 42.4%
IC50 [14]: 9 nM
Activity (A549 [15]): 18.9%
IC50 [16]: 124 nM
Activity (A549 [17]): 14.6%
Activity (A549 [18]): 25.27%
IC50 [19]: 9 nM
Ratio IC50 (A549 [20]): 1.33
Activity (A549 [21]): 40.7%
Activity (A549 [22]): 2.12%
inhibition (Tubulin (Sus scrofa)): 82%
IC50 [23]: 4 nM
Ratio IC50 (MCF7 [24]): 1.5
IC50 [25]: 5670 nM
IC50 [26]: 5 nM
remaining at 1 h [27]: 80.5%
